Data set [1] is described as follows: In vivo antitumor efficacy in nude mice by injecting a dose of 25 mg/kg, as HCl salt in solution, iv and the total drug exposure was determined. (0-24hr). Details: time < 24 hr, dose 25 mg/kg, route intravenous. Type of data set: ADME, organism-based. The note with it: mouse.
The subject of data set [2] is Cynomolgus monkey. Nature of the data set: In vivo antitumor efficacy in cynomolgus monkeys by injecting a dose of 10 mg/kg, as HCl salt in saline solution, perorally and the duration of action was reported. Type of data set: ADME, organism-based, Macaca fascicularis. More on the design: dose 10 mg/kg, route oral. The note with it: po. An outline of the steps:
(§1)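 Cynomolgus monkeys; hydrochloride salt in saline iv, or compound given po (as hydrochloride, as micronized free base in corn oil, or as hydrochloride in 0.4% methyl cellulose, depending on compound).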

Data set [3] is described as follows: In vivo antitumor efficacy in nude mice by injecting a dose of 25 mg/kg, as HCl salt in saline solution, iv and the serum half-life was determined. The format is ADME, organism-based. The note with it: mouse. Details: dose 25 mg/kg, route intravenous.
Data set [4] in a line: In vivo antitumor efficacy in nude mice by injecting a dose of 25 mg/kg, as HCl salt in solution, iv and the serum half-life was determined. The format is ADME, organism-based. Details: dose 25 mg/kg, route intravenous. The note with it: mouse.
Data set [5] concerns the target geranylgeranyltransferase type-I (Rattus norvegicus, UniProt P53610+Q04631). Nature of the data set: Inhibition of rat Geranylgeranyl transferase (GGPT). The format is protein-complex assay.
A short description of data set [6]: (§2) Maximal plasma concentration in nude mice after 25 mg/kg oral dose. The format is ADME, organism-based. The note with it: mouse. Details: dose 25 mg/kg, route oral.
Data set [7] relates to Mus musculus. Nature of the data set: In vivo antitumor efficacy in nude mice by injecting a dose of 25 mg/kg, as HCl salt in solution, perorally and the total drug exposure was determined (0-24hr). Details: time < 24 hr, dose 25 mg/kg, route oral. The format is ADME, organism-based. The note with it: po.
A short description of data set [8]: Oral bioavailability in mouse (nude) (dose 25 mg/kg i.v.). The format is ADME, organism-based. The note with it: in vivo.
The nature of data set [9]: Oral bioavailability in mouse (nude) (dose of 25 mg/kg). Type of data set: ADME, organism-based. The note with it: in vivo. The method in brief: (§3)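 Serum pharmacokinetics in nude mice or cynomolgus monkeys after oral (po) or iv dosing. Compounds were given as hydrochloride salts in 20% HPβCD unless otherwise noted. Other formulations were the hydrochloride salt in saline, the micronized free base in 20% HPβCD or corn oil (po) with saline for iv, or the hydrochloride salt in 0.4% methyl cellulose (po).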

Data set [10] in a line: In vivo antitumor efficacy in cynomolgus monkeys by injecting a dose of 25 mg/kg, as HCl salt in saline solution, perorally and the maximum drug concentration was determined. The format is ADME, organism-based, Macaca fascicularis. More on the design: dose 25 mg/kg, route oral. The note with it: cynomolgus monkey, po. An outline of the steps: as §3
The nature of data set [11]: as §2. The format is ADME, organism-based. The note with it: mouse. More on the design: dose 25 mg/kg, route oral. This is another data set of the same source.
The nature of data set [12]: In vivo antitumor efficacy in cynomolgus monkeys by injecting a dose of 25 mg/kg, as HCl salt in saline solution, perorally and the total drug exposure was determined (0-8 hr). Type of data set: ADME, organism-based, Macaca fascicularis. More on the design: time < 8 hr, dose 25 mg/kg, route oral. The note with it: cynomolgus monkey, po. An outline of the steps:
as §1

Data set [13] is described as follows: In vivo antitumor efficacy in nude mice by injecting a dose of 25 mg/kg, as HCl salt in saline solution, iv and the total drug exposure was determined. Type of data set: ADME, organism-based. More on the design: dose 25 mg/kg, route intravenous. The note with it: mouse.
Data set [14] concerns Mus musculus. Nature of the data set: In vivo antitumor efficacy in nude mice by injecting a dose of 25 mg/kg, as HCl salt in saline solution, perorally and the total drug exposure was determined. Type of data set: ADME, organism-based. Details: dose 25 mg/kg, route oral. The note with it: po.
Data set [15] can be described thus: In vivo antitumor efficacy peroral dose of 25 mg/kg expressed as duration for which compound was present above IC50. More on the design: dose 25 mg/kg, route oral. The note with it: po. Type of data set: ADME, organism-based. An outline of the steps: as §3
Data set [16] in a line: In vivo antitumor efficacy in nude mice by injecting a dose of 25 mg/kg iv and serum half-life was determined. Details: dose 25 mg/kg, route intravenous. The note with it: mouse. Type of data set: ADME, organism-based. The method in brief:
as §3

Data set [17] is described as follows: In vivo antitumor efficacy in nude mice after peroral dose of 25 mg/kg expressed as Area under the curve. Type of data set: ADME, organism-based. More on the design: dose 25 mg/kg, route oral. The note with it: mouse, po. An outline of the steps: as §3
Data set [18] can be described thus: as §2. Type of data set: ADME, organism-based. More on the design: dose 25 mg/kg, route oral. The note with it: mouse. The method in brief:
as §3
This is another data set of the same source.

In data set [19] the target is T1, Protein farnesyltransferase (Homo sapiens, UniProt P49354+P49356). Nature of the data set: Inhibition of Farnesyltransferase from Ras-CVLS or Ras-CVLL in Cos-7 monkey kidney cells. The format is cell-based, Chlorocebus aethiops.
Data set [20] in a line: In vivo antitumor efficacy in nude mice 0-24 hr after peroral dose of 25 mg/kg expressed as Area under the curve. Type of data set: ADME, organism-based. More on the design: time < 24 hr, dose 25 mg/kg, route oral. The note with it: nude, mouse, po. The method in brief: as §3
In data set [21] the target is T1, Protein farnesyltransferase. Nature of the data set: In vitro inhibition of farnesyltransferase farnesylation of the H-ras oncogene. The format is protein-complex assay.
Data set [22] can be described thus: In vivo antitumor efficacy after peroral dose of 25 mg/kg expressed as duration for which compound was present above IC50. The note with it: po. Details: dose 25 mg/kg, route oral. Type of data set: ADME, organism-based. An outline of the steps: as §3
A short description of data set [23]: In vivo antitumor efficacy in nude mice 0-24 hr after intravenous dose of 25 mg/kg expressed as Area under the curve. Type of data set: ADME, organism-based. More on the design: time < 24 hr, dose 25 mg/kg, route intravenous. The note with it: mouse. An outline of the steps: as §3
Data set [24] is described as follows: In vivo antitumor efficacy in nude mice 0-24 hr after iperoral dose of 25 mg/kg expressed as Area under the curve. The note with it: mouse, po. More on the design: time < 24 hr, dose 25 mg/kg. The format is ADME, organism-based. An outline of the steps: as §3

As a reminder, the half-life is how long it takes for the measured level to halve. What is called IC50 is the concentration that inhibits the measured activity by half. What is called Cmax is the peak of the concentration-time curve. In general, bioavailability refers to dose-corrected exposure relative to a reference, in per cent.

With `CN1CCC(CC(=O)N2CCN(C3c4ccc(Cl)cc4CCc4cc(Br)cnc43)CC2)CC1` (stereo not given), in data set [1], the AUC at 24 h was 40600 ng·h/mL. The “Time above IC50” value in [2] stood at 72 h. In addition, the results for the half-life in data set [3] and in data set [4] were 8.5 h and 8.3 h, respectively. In data set [5], this molecule registered an IC50 of more than 38000 nM. Further, the Cmax in data set [6] was found to be 4000 nM; in [10], 1500 nM; in [11], 30000 nM. In addition, the AUC was determined as 18.4 uh ml-1 in [7], 32900 ng·h/mL in [13] and 39 uh ml-1 in data set [14]. The figures for the bioavailability in data set [8] and in [9] were 100% and 45%, respectively. Besides, the AUC at 8 h in [12] came out at 37200 ng·h/mL.
For the molecule `O=C(Cc1ccncc1)N1CCN(C2c3ccc(Cl)cc3CCc3cc(Br)cnc32)CC1` (stereo not given), in [15], the “Time above IC50” value was 6 h. The half-life in data set [16] was 0.74 h. In addition, the AUC in [17] amounted to 1100 ng·h/mL. The figures for the half-maximal inhibitory concentration (IC50) in data set [5], in data set [19] and in data set [21] were more than 39000 nM, 380 nM and 12 nM, respectively. In [18], this molecule showed a Cmax of 900 nM. Further, in data set [20], the AUC at 24 h came out at 1100 ng·h/mL. In data set [9], this molecule displayed a bioavailability of 20.8%.
As to `O=C(Cc1cc[n+]([O-])cc1)N1CCN([C@@H]2c3ccc(Cl)cc3CCc3cccnc32)CC1`, the “Time above IC50” value in data set [22] was 2 h. For the same molecule, the results for the AUC at 24 h in data set [23] and in data set [24] were 11300 ng·h/mL and 6000 ng·h/mL, respectively. In addition, in data set [3], the half-life is 1.1 h. This molecule also came in with a Cmax in data set [18] of 3000 nM. The bioavailability in [9] is 53%. In [21], the IC50 turned out to be 1200 nM.

The record behind these values is ChEMBL document CHEMBL1131493, “Inhibitors of farnesyl protein transferase. 4-Amido, 4-carbamoyl, and 4-carboxamido derivatives of 1-(8-chloro-6,11-dihydro-5H-benzo[5,6]- cyclohepta[1,2-b]pyridin-11-yl)piperazine and 1-(3-bromo-8-chloro-6,11- dihydro-5H-benzo[5,6]cyclohepta[1,2-b]pyridin-11-yl)piperazine” (J Med Chem, 1998).
